Data as given in ChEMBL document CHEMBL4196177, “Synthesis, Evaluation, and Structure-Activity Relationship Study of Lanosterol Derivatives To Reverse Mutant-Crystallin-Induced Protein Aggregation” (J Med Chem, 2018).
Substitutions are numbered along the chain they refer to. pEC50: −log10 of the molar value. Activity calls are given as the source filed them. No cut-off for these calls is given here.

Assays:
Alpha-crystallin B chain [1] = target: T1, Alpha-crystallin B chain (Homo sapiens, UniProt P02511, R120G); experiment: Inhibition of alpha-crystallin B R120G mutant (unknown origin)-induced intracellular protein aggregation expressed in human HeLa cells or HLE-B3 cells incubated for 6 to 8 hrs by fluorescence microscopy relative to untreated control; type: cell-based
[2] = tested on: T2, Alpha-crystallin A chain (Homo sapiens), P02489 [R116C]; experiment: Induction of redissolving of aggregated alpha-crystallin A R116C mutant (unknown origin) at 200 uM incubated for 24 hrs by transmission-electron-microscopy
T2 sequence (whole entry): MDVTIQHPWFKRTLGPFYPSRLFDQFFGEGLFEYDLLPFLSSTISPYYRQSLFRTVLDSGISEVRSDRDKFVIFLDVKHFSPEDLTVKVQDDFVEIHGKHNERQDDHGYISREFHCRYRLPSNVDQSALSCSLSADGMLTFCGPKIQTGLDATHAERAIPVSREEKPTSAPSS
Procedure, shortened: (§1)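 Pre-formed amyloid-like fibrils of mutant crystallin proteins were treated with compounds in liposomes or with a liposome vehicle. Fibrillar structures were then examined by negative-stain transmission electron microscopy.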

[3] = tested on: T3, Beta-crystallin B2 (Homo sapiens), P43320 [R188H]; experiment: Induction of redissolving of aggregated beta-crystallin B2 R188H mutant (unknown origin) at 200 uM incubated for 24 hrs by ThT-fluorescence based assay
T3 sequence (whole entry): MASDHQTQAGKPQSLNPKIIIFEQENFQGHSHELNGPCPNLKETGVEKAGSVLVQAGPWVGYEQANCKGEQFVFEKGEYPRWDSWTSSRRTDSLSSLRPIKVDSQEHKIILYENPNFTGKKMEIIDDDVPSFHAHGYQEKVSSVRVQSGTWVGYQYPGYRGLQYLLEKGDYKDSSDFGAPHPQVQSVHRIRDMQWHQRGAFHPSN
Procedure, shortened: (§2)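 Purified mutant crystallin proteins, pre-formed into amyloid-like fibrils, were treated with compounds delivered in liposomes, with a liposome-only vehicle control. Redissolution was read as thioflavin T (ThT) fluorescence, n = 3.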

[4] = tested on: T4, Gamma-crystallin D (Homo sapiens), P07320 [W43R]; experiment: Induction of redissolving of aggregated gamma-crystallin D W43R mutant (unknown origin) at 200 uM incubated for 24 hrs by transmission-electron-microscopy; procedure, shortened: as §1
T4 sequence (whole entry): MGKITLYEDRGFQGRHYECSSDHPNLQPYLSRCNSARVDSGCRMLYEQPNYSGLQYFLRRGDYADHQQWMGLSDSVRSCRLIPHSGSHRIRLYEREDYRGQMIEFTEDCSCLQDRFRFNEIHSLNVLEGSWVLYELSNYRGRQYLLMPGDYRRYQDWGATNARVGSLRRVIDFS

[5] = tested on: T5, Alpha-crystallin A chain (Homo sapiens), P02489 [R116H]; experiment: Induction of redissolving of aggregated alpha-crystallin A R116H mutant (unknown origin) at 200 uM incubated for 24 hrs by transmission-electron-microscopy; procedure, shortened: as §1
T5 sequence (whole entry): T2 sequence (whole entry) with C116H

[6] = tested on: T6, Alpha-crystallin A chain (Homo sapiens), P02489 [Y118D]; experiment: Induction of redissolving of aggregated alpha-crystallin A Y118D mutant (unknown origin) at 200 uM incubated for 24 hrs by transmission-electron-microscopy; procedure, shortened: as §1
T6 sequence (whole entry): T2 sequence (whole entry) with C116R, Y118D

[7] = tested on: T6, Alpha-crystallin A chain (Homo sapiens), P02489 [Y118D]; experiment: Induction of redissolving of aggregated alpha-crystallin A Y118D mutant (unknown origin) at 200 uM incubated for 24 hrs by ThT-fluorescence based assay; procedure, shortened: as §2
[8] = tested on: T7, Alpha-crystallin B chain (Homo sapiens), P02511 [R120G]; experiment: Induction of redissolving of aggregated alpha-crystallin B R120G mutant (unknown origin) at 200 uM incubated for 24 hrs by ThT-fluorescence based assay; procedure, shortened: as §2
T7 sequence (whole entry): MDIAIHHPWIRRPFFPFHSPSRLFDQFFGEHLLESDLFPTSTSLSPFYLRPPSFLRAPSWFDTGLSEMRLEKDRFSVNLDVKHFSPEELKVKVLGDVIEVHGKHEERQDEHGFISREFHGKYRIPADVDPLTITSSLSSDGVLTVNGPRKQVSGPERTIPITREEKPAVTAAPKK

[9] = tested on: T8, Gamma-crystallin C (Homo sapiens), P07315 [G129C]; experiment: Induction of redissolving of aggregated gamma-crystallin C G129C mutant (unknown origin) at 200 uM incubated for 24 hrs by transmission-electron-microscopy; procedure, shortened: as §1
T8 sequence (whole entry): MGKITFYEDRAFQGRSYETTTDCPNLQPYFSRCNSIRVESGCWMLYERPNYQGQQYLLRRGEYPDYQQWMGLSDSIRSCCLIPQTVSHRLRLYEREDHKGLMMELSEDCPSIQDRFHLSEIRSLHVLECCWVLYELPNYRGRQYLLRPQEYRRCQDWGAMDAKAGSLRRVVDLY

[10] = tested on: T2, Alpha-crystallin A chain (Homo sapiens), P02489 [R116C]; experiment: Induction of redissolving of aggregated alpha-crystallin A R116C mutant (unknown origin) at 200 uM incubated for 24 hrs by ThT-fluorescence based assay; procedure, shortened: as §2
Alpha-crystallin B chain [11] = target: T1, Alpha-crystallin B chain; experiment: Induction of redissolving of aggregated alpha-crystallin B R120G mutant (unknown origin) incubated for 24 hrs by ThT-fluorescence based assay
Procedure, shortened: (§3)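 Dose–response EC50 for redissolving pre-formed amyloid-like fibrils of αA Y118D or αB R120G crystallin. Compounds were delivered in liposomes and the read-out was thioflavin T fluorescence.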

Alpha-crystallin A chain = Alpha-crystallin A chain (Homo sapiens, UniProt P02489, Y118D); experiment: Induction of redissolving of aggregated alpha-crystallin A Y118D mutant (unknown origin) incubated for 24 hrs by ThT-fluorescence based assay; procedure, shortened: as §3
Sequence of Alpha-crystallin A chain (P02489 whole entry Y118D): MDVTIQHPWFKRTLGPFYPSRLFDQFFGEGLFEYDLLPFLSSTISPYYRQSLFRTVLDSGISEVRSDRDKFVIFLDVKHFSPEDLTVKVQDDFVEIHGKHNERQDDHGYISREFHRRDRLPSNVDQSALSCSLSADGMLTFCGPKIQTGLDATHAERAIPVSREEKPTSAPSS

Row | EC50 (Alpha-crystallin B chain [1]) | Compound | Activity [2] | Activity [3] | Activity [4] | Activity [5] | Activity [6] | Activity [7] | Activity [8] | Activity [9] | Activity [10] | pEC50 (Alpha-crystallin B chain [11]) | pEC50 (Alpha-crystallin A chain)
1 | Not Active | C[C@H](CCCC(C)(C)O)[C@H]1CC[C@@]2(C)[C@@]34CC[C@H]5C(C)(C)/C(=N/O)CC[C@]5(C)[C@]3(CC[C@]12C)O4 | inactive | inactive | inactive | inactive | inactive | inactive | inactive | inactive | inactive | – | –
2 | – | C[C@H](CCCC(C)(C)O)[C@H]1CC[C@@]2(C)C3=C(CC[C@]12C)[C@@]1(C)CC[C@H](O)C(C)(C)[C@@H]1CC3 | Active | Active | Active | Active | Active | Active | Active | Active | Active | 5.51 | 7.45
